Assay results taken from ChEMBL document CHEMBL4251593, “Nontoxic combretafuranone analogues with high in vitro antibacterial activity” (Eur J Med Chem, 2018).
Converted amounts (≈) assume the structure as drawn.

What was measured:
HepG2 [1] = assay: Induction of apoptosis in human HepG2 cells assessed as caspase 3/7 activity after 24 hrs by caspase-glo luminescent assay; format: cell-based; details: HepG2, 24 h
How it was run: (§1)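 Cells were seeded at 500 per well in their growth media and exposed to 12 concentrations from 40 µM to 1 nM, delivered from DMSO, in triplicate. After 24 h, caspase-3/7 activity was read by Caspase-Glo luminescence. Data were normalized and ED50 was fitted by variable-slope nonlinear regression.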

TERT-RPE1 [2] = assay: Cytotoxicity against human RPE1 cells assessed as reduction in cell viability after 48 hrs by ATPlite-based luminescent assay; details: RPE-1, 48 h
How it was run: (§2)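 Cells were grown […] with 10% FBS, glutamax, NEAA and pen/strep at 37 °C, 5% CO2. Media were DMEM for RPE-1, HepG2 and BJ (BJ plus 10 ng/ml bFGF), F-12K for PC3, and IMDM for K562/HL-60. Cells were seeded at 500 per well and dosed from DMSO at 12 concentrations, 40 µM to 1 nM, in triplicate. After 48 h, intracellular ATP was read by luminescence. ED50 was obtained by variable-slope nonlinear regression.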

Escherichia coli [3] = assay: Antibacterial activity against Escherichia coli ATCC 8739 after 24 hrs by microdilution assay; format: functional; details: ATCC 8739, 24 h
How it was run: (§3)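 Broth microdilution in Mueller-Hinton medium buffered to pH 7.4 (±0.2), with DMSO as diluent at no more than 2% final. Compounds were tested as 2-fold serial dilutions from 2000 to 0.488 µmol/l. The inoculum was 0.5 McFarland (1.5×10^8 cfu/ml). Plates were held at 37 °C and read visually at 24 and 48 h. MIC was taken as 95% growth inhibition versus control, determined twice in duplicate.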

[4] = test system: Staphylococcus epidermidis; assay: Antibacterial activity against Staphylococcus epidermidis HK6966/08 clinical isolate after 24 hrs by microdilution assay; format: functional; details: HK6966/08, 24 h
Staphylococcus aureus [5] = assay: Antibacterial activity against methicillin-resistant Staphylococcus aureus HK5996/08 clinical isolate after 48 hrs by microdilution assay; format: functional; details: HK5996/08, 48 h
Klebsiella pneumoniae [6] = assay: Antibacterial activity against Klebsiella pneumoniae HK11750/08 clinical isolate after 24 hrs by microdilution assay; format: functional; details: HK11750/08, 24 h
[7] = test system: Staphylococcus epidermidis; assay: Antibacterial activity against Staphylococcus epidermidis HK6966/08 clinical isolate after 48 hrs by microdilution assay; format: functional; details: HK6966/08, 48 h
Staphylococcus aureus [8] = assay: Antibacterial activity against Staphylococcus aureus ATCC 6538 after 48 hrs by microdilution assay; format: functional; details: ATCC 6538, 48 h
Pseudomonas aeruginosa [9] = assay: Antibacterial activity against Pseudomonas aeruginosa ATCC 9027 after 48 hrs by microdilution assay; format: functional; details: ATCC 9027, 48 h; how it was run: as §3
Staphylococcus aureus [10] = assay: Antibacterial activity against methicillin-resistant Staphylococcus aureus HK5996/08 clinical isolate after 24 hrs by microdilution assay; format: functional; details: HK5996/08, 24 h
K562 [11] = assay: Cytotoxicity against human K562 cells assessed as reduction in cell viability after 48 hrs by ATPlite-based luminescent assay; details: K562, 48 h; how it was run: as §2
TERT-RPE1 [12] = assay: Induction of apoptosis in human RPE1 cells assessed as caspase 3/7 activity after 24 hrs by caspase-glo luminescent assay; format: cell-based; details: RPE-1, 24 h; how it was run: as §1
Pseudomonas aeruginosa [13] = assay: Antibacterial activity against Pseudomonas aeruginosa ATCC 9027 after 24 hrs by microdilution assay; format: functional; details: ATCC 9027, 24 h; how it was run: as §3
Klebsiella pneumoniae [14] = assay: Antibacterial activity against Klebsiella pneumoniae HK11750/08 clinical isolate after 48 hrs by microdilution assay; format: functional; details: HK11750/08, 48 h
Klebsiella pneumoniae [15] = assay: Antibacterial activity against Klebsiella pneumoniae HK14368/08 clinical isolate after 24 hrs by microdilution assay; format: functional; details: HK14368/08, 24 h
Enterococcus sp. [16] = assay: Antibacterial activity against Enterococcus sp. HK14365/08 clinical isolate after 24 hrs by microdilution assay; format: functional; details: HK14365/08, 24 h
PC-3 [17] = assay: Induction of apoptosis in human PC3 cells assessed as caspase 3/7 activity after 24 hrs by caspase-glo luminescent assay; format: cell-based; details: PC-3, 24 h; how it was run: as §1
HL-60 [18] = assay: Induction of apoptosis in human HL60 cells assessed as caspase 3/7 activity after 24 hrs by caspase-glo luminescent assay; format: cell-based; details: HL-60, 24 h; how it was run: as §1
HL-60 [19] = assay: Cytotoxicity against human HL60 cells assessed as reduction in cell viability after 48 hrs by ATPlite-based luminescent assay; details: HL-60, 48 h; how it was run: as §2
Klebsiella pneumoniae [20] = assay: Antibacterial activity against Klebsiella pneumoniae HK14368/08 clinical isolate after 48 hrs by microdilution assay; format: functional; details: HK14368/08, 48 h
Escherichia coli [21] = assay: Antibacterial activity against Escherichia coli ATCC 8739 after 48 hrs by microdilution assay; format: functional; details: ATCC 8739, 48 h; how it was run: as §3
Staphylococcus aureus [22] = assay: Antibacterial activity against Staphylococcus aureus ATCC 6538 after 24 hrs by microdilution assay; format: functional; details: ATCC 6538, 24 h
BJ = assay: Cytotoxicity against human BJ cells assessed as reduction in cell viability after 48 hrs by ATPlite-based luminescent assay; how it was run: as §2
K562 [23] = assay: Induction of apoptosis in human K562 cells assessed as caspase 3/7 activity after 24 hrs by caspase-glo luminescent assay; format: cell-based; details: K562, 24 h; how it was run: as §1
Enterococcus sp. [24] = assay: Antibacterial activity against Enterococcus sp. HK14365/08 clinical isolate after 48 hrs by microdilution assay; format: functional; details: HK14365/08, 48 h
MCF7 = assay: Cytotoxicity against human MCF7 cells assessed as reduction in cell viability after 48 hrs by ATPlite-based luminescent assay; details: MCF7, 48 h
PC-3 [25] = assay: Cytotoxicity against human PC3 cells assessed as reduction in cell viability after 48 hrs by ATPlite-based luminescent assay; details: PC-3, 48 h; how it was run: as §2
HepG2 [26] = assay: Cytotoxicity against human HepG2 cells assessed as reduction in cell viability after 48 hrs by ATPlite-based luminescent assay; details: HepG2, 48 h; how it was run: as §2

Row | SMILES | IC50 (HepG2 [1]) | IC50 (TERT-RPE1 [2]) | MIC95 (Escherichia coli [3]) | MIC95 [4] | MIC95 (Staphylococcus aureus [5]) | MIC95 (Klebsiella pneumoniae [6]) | MIC95 [7] | MIC95 (Staphylococcus aureus [8]) | MIC95 (Pseudomonas aeruginosa [9]) | MIC95 (Staphylococcus aureus [10]) | IC50 (K562 [11]) | IC50 (TERT-RPE1 [12]) | MIC95 (Pseudomonas aeruginosa [13]) | MIC95 (Klebsiella pneumoniae [14]) | MIC95 (Klebsiella pneumoniae [15]) | MIC95 (Enterococcus sp. [16]) | IC50 (PC-3 [17]) | IC50 (HL-60 [18]) | IC50 (HL-60 [19]) | MIC95 (Klebsiella pneumoniae [20]) | further results
1 | O=C1OCC(c2ccc(C(F)(F)F)cc2)=C1c1ccc(Br)cc1 | > 40 µM | 16.4 µM | > 500 µM | 125 µM (≈ 47.9 µg/mL) | 62.5 µM (≈ 23.9 µg/mL) | > 500 µM | 125 µM (≈ 47.9 µg/mL) | 62.5 µM (≈ 23.9 µg/mL) | > 500 µM | 62.5 µM (≈ 23.9 µg/mL) | > 40 µM | > 40 µM | > 500 µM | > 500 µM | > 500 µM | > 500 µM | > 40 µM | > 40 µM | > 40 µM | > 500 µM | MIC95 (Escherichia coli [21]): > 500 µM; MIC95 (Staphylococcus aureus [22]): 62.5 µM (≈ 23.9 µg/mL); IC50 (BJ): > 40 µM; IC50 (K562 [23]): > 40 µM; MIC95 (Enterococcus sp. [24]): > 500 µM; IC50 (MCF7): 6.37 µM; IC50 (PC-3 [25]): > 40 µM; IC50 (HepG2 [26]): 11.4 µM
2 | Cc1ccc(C2=C(c3ccc(F)cc3)C(=O)OC2)cc1 | > 40 µM | > 40 µM | > 500 µM | 125 µM (≈ 33.5 µg/mL) | > 500 µM | > 500 µM | 125 µM (≈ 33.5 µg/mL) | 125 µM (≈ 33.5 µg/mL) | > 500 µM | > 500 µM | 4 µM | > 40 µM | > 500 µM | > 500 µM | > 500 µM | > 500 µM | > 40 µM | 7.53 µM | 9.34 µM | > 500 µM | MIC95 (Escherichia coli [21]): > 500 µM; MIC95 (Staphylococcus aureus [22]): 125 µM (≈ 33.5 µg/mL); IC50 (BJ): > 40 µM; IC50 (K562 [23]): 3.23 µM; MIC95 (Enterococcus sp. [24]): > 500 µM; IC50 (MCF7): > 40 µM; IC50 (PC-3 [25]): > 40 µM; IC50 (HepG2 [26]): > 40 µM
3 | Cc1ccc(C2=C(c3ccc(Br)cc3)C(=O)OC2)cc1 | > 40 µM | 0.97 µM | > 1000 µM | 15.6 µM (≈ 5.14 µg/mL) | 62.5 µM (≈ 20.6 µg/mL) | > 1000 µM | 31.2 µM (≈ 10.3 µg/mL) | 15.6 µM (≈ 5.14 µg/mL) | > 1000 µM | 62.5 µM (≈ 20.6 µg/mL) | 0.3 µM | 8.16 µM | > 1000 µM | > 1000 µM | > 1000 µM | > 1000 µM | > 40 µM | 2.77 µM | 0.65 µM | > 1000 µM | MIC95 (Escherichia coli [21]): > 1000 µM; MIC95 (Staphylococcus aureus [22]): 7.81 µM (≈ 2.57 µg/mL); IC50 (BJ): > 40 µM; IC50 (K562 [23]): 0.29 µM; MIC95 (Enterococcus sp. [24]): > 1000 µM; IC50 (MCF7): 14.8 µM; IC50 (PC-3 [25]): > 40 µM; IC50 (HepG2 [26]): > 40 µM
4 | COc1cc(OC)c(C2=C(c3ccc(OC)c(OC)c3OC)COC2=O)c(OC)c1 | > 40 µM | > 40 µM | > 500 µM | 125 µM (≈ 52.1 µg/mL) | 62.5 µM (≈ 26 µg/mL) | > 500 µM | 125 µM (≈ 52.1 µg/mL) | 31.2 µM (≈ 13 µg/mL) | > 500 µM | 62.5 µM (≈ 26 µg/mL) | 22.8 µM | > 40 µM | > 500 µM | > 500 µM | > 500 µM | > 500 µM | > 40 µM | > 40 µM | > 40 µM | > 500 µM | MIC95 (Escherichia coli [21]): > 500 µM; MIC95 (Staphylococcus aureus [22]): 31.2 µM (≈ 13 µg/mL); IC50 (BJ): > 40 µM; IC50 (K562 [23]): > 40 µM; MIC95 (Enterococcus sp. [24]): > 500 µM; IC50 (MCF7): > 40 µM; IC50 (PC-3 [25]): > 40 µM; IC50 (HepG2 [26]): > 40 µM
5 | COc1ccc(C2=C(c3ccc(OC)c(OC)c3)C(CO)(CO)OC2=O)cc1 | > 40 µM | > 40 µM | > 500 µM | 250 µM (≈ 96.6 µg/mL) | 500 µM (≈ 193 µg/mL) | > 500 µM | 250 µM (≈ 96.6 µg/mL) | > 500 µM | > 500 µM | 500 µM (≈ 193 µg/mL) | > 40 µM | > 40 µM | > 500 µM | > 500 µM | > 500 µM | > 500 µM | > 40 µM | > 40 µM | > 40 µM | > 500 µM | MIC95 (Escherichia coli [21]): > 500 µM; MIC95 (Staphylococcus aureus [22]): > 500 µM; IC50 (BJ): > 40 µM; IC50 (K562 [23]): > 40 µM; MIC95 (Enterococcus sp. [24]): > 500 µM; IC50 (MCF7): > 40 µM; IC50 (PC-3 [25]): > 40 µM; IC50 (HepG2 [26]): > 40 µM
